In ChEMBL document CHEMBL4706662, “Design and Evaluation of Peptide Dual-Agonists of GLP-1 and NPY2 Receptors for Glucoregulation and Weight Loss with Mitigated Nausea and Emesis” (J Med Chem, 2021):
Calls of active or inactive are those of the source. The calls are words filed in the database; no cut-off is given here. Square brackets hold non-standard residues; d marks the D form. Peptide text beside a SMILES is read from it. ξ: configuration not given here. ξF = NC(Cc1ccccc1)C(=O)O

Legend:
[1] = target: T1, Glucagon-like peptide 1 receptor (Homo sapiens, UniProt P43220); assay: Agonist activity at human GLP-1R expressed in HEK293 cells assessed as stimulation of cAMP accumulation by FRET assay; type: functional, cell-based
[2] = target: T2, Neuropeptide Y receptor type 2 (Homo sapiens, UniProt P49146); assay: Agonist activity at human NPY2R expressed in HEK293 cells assessed as inhibition of adenosine-induced stimulation of cAMP accumulation by FRET assay; type: functional, cell-based
T2 sequence (P49146 whole entry): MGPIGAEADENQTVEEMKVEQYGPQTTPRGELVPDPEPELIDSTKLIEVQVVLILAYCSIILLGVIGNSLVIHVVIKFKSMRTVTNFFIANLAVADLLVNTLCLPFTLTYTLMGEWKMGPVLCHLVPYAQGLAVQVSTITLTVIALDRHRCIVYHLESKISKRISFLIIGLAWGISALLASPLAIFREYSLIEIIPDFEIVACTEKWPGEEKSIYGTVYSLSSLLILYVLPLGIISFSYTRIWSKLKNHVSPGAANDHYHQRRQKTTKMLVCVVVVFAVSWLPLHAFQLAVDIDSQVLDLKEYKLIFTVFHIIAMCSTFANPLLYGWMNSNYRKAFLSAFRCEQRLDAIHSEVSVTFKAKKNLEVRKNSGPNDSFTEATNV

[3] = target: T3, Glucagon-like peptide 1 receptor (Rattus norvegicus, UniProt P32301); assay: Agonist activity at rat GLP-1R expressed in HEK293 cells assessed as stimulation of cAMP accumulation by FRET assay; type: functional, cell-based
T3 sequence (P32301 whole entry): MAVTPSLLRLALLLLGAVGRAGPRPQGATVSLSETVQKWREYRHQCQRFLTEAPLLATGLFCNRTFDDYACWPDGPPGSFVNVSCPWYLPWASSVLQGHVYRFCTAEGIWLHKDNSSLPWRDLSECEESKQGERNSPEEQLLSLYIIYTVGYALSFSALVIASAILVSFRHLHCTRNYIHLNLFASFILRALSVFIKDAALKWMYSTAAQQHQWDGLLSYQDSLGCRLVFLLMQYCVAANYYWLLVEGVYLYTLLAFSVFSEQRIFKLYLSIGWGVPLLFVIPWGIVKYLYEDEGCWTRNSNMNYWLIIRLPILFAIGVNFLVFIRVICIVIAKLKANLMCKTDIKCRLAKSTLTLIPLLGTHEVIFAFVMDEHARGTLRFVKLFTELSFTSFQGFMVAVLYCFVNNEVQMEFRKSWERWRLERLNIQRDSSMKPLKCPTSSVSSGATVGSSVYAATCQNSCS

[4] = target: T1, Glucagon-like peptide 1 receptor; assay: Displacement of GLP-1-red from human GLP-1R expressed in CHO-K1 cells by fluorescent competitive binding assay; type: cell-based
[5] = target: Glucagon receptor (Rattus norvegicus, UniProt P30082); assay: Agonist activity at rat glucagon receptor expressed in HEK293 cells assessed as stimulation of cAMP accumulation by FRET assay; type: functional, cell-based
[6] = target: T4, Neuropeptide Y receptor type 1 (Homo sapiens, UniProt P25929); assay: Agonist activity at human NPY1R expressed in HEK293 cells assessed as inhibition of adenosine-induced stimulation of cAMP accumulation by FRET assay; type: functional, cell-based
T4 sequence (P25929 whole entry): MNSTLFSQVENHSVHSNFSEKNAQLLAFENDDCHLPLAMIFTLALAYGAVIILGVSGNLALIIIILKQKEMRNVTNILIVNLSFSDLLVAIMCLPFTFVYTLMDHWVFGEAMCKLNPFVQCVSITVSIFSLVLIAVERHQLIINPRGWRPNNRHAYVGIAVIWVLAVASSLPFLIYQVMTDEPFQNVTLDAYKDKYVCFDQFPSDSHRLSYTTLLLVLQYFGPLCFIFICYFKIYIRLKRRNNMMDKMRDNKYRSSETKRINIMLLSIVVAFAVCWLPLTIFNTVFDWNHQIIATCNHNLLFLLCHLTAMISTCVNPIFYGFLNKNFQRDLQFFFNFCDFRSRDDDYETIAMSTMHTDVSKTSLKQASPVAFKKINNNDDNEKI

[7] = Toxicity in musk shrew assessed as induction of emesis at 10 to 60 nmol/kg, ip measured after 120 mins; type: organism-based; conditions: suncus murinus, in vivo, 2 h, dose 10-60 nmol/kg
[8] = test system: Rattus norvegicus; assay: Suppression of cumulative food intake in lean Sprague-Dawley rat at 0.3 to 60 nmol/kg dosed daily for 2 days; type: functional, organism-based; conditions: dose 0.3-60 nmol/kg, time 2.0 day
[9] = Intrinsic clearance in Sprague-Dawley rat liver microsomes at 30 uM in presence of NADPH by HPLC analysis; type: ADME, Microsome
[10] = test system: Rattus norvegicus; assay: Effect on glucose clearance in Sprague-Dawley rat model of DIO at 10 nmol/kg dosed daily for 5 days; type: functional, organism-based; conditions: time 5.0 day
[11] = target: T1, Glucagon-like peptide 1 receptor; assay: Agonist activity at human GLP-1R expressed in HEK293 cells assessed as stimulation of cAMP accumulation in presence of GLP-1R antagonist exendin9-39 by FRET assay; type: functional, cell-based
How it was run: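 HEK293 cells stably expressing human GLP-1R, transduced with H188 cAMP FRET reporter (16 h, MOI 25), read in SES (pH 7.4, 11 mM glucose, 0.1% BSA). Antagonist Ex(9–39) added 20 min before agonist. Excitation 435 nm; 485/535 emission ratio baseline-normalized, read in real time. Triplicate independent runs; EC50 by nonlinear regression of peak FRET values.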

[12] = Half life in Sprague-Dawley rat liver microsomes at 30 uM in presence of NADPH by HPLC analysis; type: ADME, Microsome
[13] = test system: Pancreatic islet; assay: Stimulation of glucose stimulated insulin secretion in rat pancreatic islets at 50 nM in presence of 3 mM glucose incubated for 60 mins; type: functional, tissue-based
[14] = test system: Rattus norvegicus; assay: Suppression of cumulative food intake in lean Sprague-Dawley rat at 10 to 20 nmol/kg dosed daily for 2 days relative to control; type: functional; conditions: dose 10-20 nmol/kg, time 2 day
[15] = test system: Rattus norvegicus; assay: Suppression of body weight in Sprague-Dawley rat model of DIO at 10 nmol/kg dosed daily for 5 days; type: functional; conditions: time 5 day
[16] = test system: Suncus murinus; assay: Improvement in glucose clearance in musk shrew at 10 nmol/kg, ip measured 20 to 60 mins following glucose administration by IPGTT method; type: functional, organism-based; conditions: time 20-60 min
How it was run: (§1)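 Male musk shrews (~8 months, 60–65 g, n = 9), within-subject counterbalanced. Baseline tail glucose by glucometer, then IP drug or saline (1 mL/100 g); 30 min later IP glucose 2 g/kg, glucose read at 20, 40, 60 and 120 min.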

[17] = Toxicity in lean Sprague-Dawley rat assessed as induction at 0.3 to 60 nmol/kg dosed daily for 2 days by kaolin consumption assay; conditions: in vivo, 48 h
[18] = test system: Rattus norvegicus; assay: Suppression of fasting blood glucose in Sprague-Dawley rat model of DIO at 10 nmol/kg dosed daily for 5 days; type: functional, organism-based; conditions: time 5.0 day
[19] = test system: Rattus norvegicus; assay: Suppression of food intake in Sprague-Dawley rat model of DIO at 10 nmol/kg dosed daily for 5 days; type: functional, organism-based; conditions: time 5.0 day
[20] = test system: Pancreatic islet; assay: Stimulation of glucose stimulated insulin secretion in rat pancreatic islets at 50 nM in presence of 10 mM glucose incubated for 60 mins; type: functional, tissue-based
[21] = test system: Rattus norvegicus; assay: Suppression of blood glucose level in prediabetic Sprague-Dawley rat model of DIO assessed as reduction in post-dextrose bolus blood glucose at 10 nmol/kg dosed daily for 5 days by IPGTT method; type: functional, organism-based; conditions: time 5.0 day
[22] = test system: Suncus murinus; assay: Improvement in glucose clearance in musk shrew assessed as increase in plasma glucose clearing rate at 10 nmol/kg, ip measured 20 to 60 mins following glucose administration by IPGTT method; type: functional, organism-based; conditions: time 20-60 min; how it was run: as §1
[23] = target: T5, Neuropeptide Y receptor type 2 (Homo sapiens) (UniProt P49146); assay: Agonist activity at human NPY2R expressed in HEK293 cells assessed as inhibition of adenosine-induced stimulation of cAMP accumulation in presence of NPY2-R antagonist […] by FRET assay; type: functional, cell-based
T5 sequence (whole entry): T2 sequence (P49146 whole entry)

T1 sequence (P43220 whole entry): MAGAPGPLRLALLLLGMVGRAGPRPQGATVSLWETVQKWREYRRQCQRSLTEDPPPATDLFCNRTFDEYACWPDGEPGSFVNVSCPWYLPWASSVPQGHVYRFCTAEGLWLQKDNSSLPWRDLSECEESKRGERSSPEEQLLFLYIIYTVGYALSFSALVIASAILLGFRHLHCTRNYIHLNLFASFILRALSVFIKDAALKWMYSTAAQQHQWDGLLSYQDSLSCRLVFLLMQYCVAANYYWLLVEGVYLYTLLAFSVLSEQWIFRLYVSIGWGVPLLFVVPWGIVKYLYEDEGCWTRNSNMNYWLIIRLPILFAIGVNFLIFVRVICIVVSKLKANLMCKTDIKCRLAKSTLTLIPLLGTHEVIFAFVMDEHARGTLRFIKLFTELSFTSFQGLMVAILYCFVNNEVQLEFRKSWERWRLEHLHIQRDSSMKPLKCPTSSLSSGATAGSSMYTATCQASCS
Sequence of Glucagon receptor (P30082 whole entry): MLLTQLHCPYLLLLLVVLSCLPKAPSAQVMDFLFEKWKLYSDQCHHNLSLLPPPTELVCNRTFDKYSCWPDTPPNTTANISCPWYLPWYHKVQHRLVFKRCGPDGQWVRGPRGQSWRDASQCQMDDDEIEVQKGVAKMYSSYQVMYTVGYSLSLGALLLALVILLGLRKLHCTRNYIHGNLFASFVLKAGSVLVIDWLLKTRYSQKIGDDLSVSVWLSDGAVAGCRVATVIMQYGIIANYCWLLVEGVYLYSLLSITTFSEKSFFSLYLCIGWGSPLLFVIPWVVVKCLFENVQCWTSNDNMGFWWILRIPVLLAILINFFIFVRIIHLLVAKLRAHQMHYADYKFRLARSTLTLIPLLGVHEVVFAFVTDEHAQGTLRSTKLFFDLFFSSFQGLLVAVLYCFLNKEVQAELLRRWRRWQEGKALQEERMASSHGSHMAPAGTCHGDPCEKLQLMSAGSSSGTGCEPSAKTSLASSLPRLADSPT

`CC[C@H](C)[C@H](NC(=O)C(Cc1ccccc1)NC(=O)[C@H](CC(C)C)NC(=O)[C@H](CCCNC(=N)N)NC(=O)[C@@H](NC(=O)[C@H](C)NC(=O)[C@H](CCC(=O)O)NC(=O)[C@H](CCC(=O)O)NC(=O)[C@H](CCC(=O)O)NC(=O)[C@H](CCSC)NC(=O)[C@H](CCC(N)=O)NC(=O)[C@H](CCCCN)NC(=O)[C@H](CO)NC(=O)[C@H](CC(C)C)NC(=O)[C@H](CC(=O)O)NC(=O)[C@H](CO)NC(=O)[C@@H](NC(=O)[C@H](Cc1ccccc1)NC(=O)[C@@H](NC(=O)CNC(=O)[C@H](CCC(N)=O)NC(=O)[C@H](CO)NC(=O)[C@@H](N)Cc1cnc[nH]1)[C@@H](C)O)[C@@H](C)O)C(C)C)C(=O)N[C@@H](CCC(=O)O)C(=O)N[C@@H](Cc1c[nH]c2ccccc12)C(=O)N[C@@H](CC(C)C)C(=O)N[C@@H](CCCCN)C(=O)N[C@@H](CC(N)=O)C(=O)NCC(=O)NCC(=O)N1CCC[C@@H]1C(=O)N[C@@H](CO)C(=O)N[C@@H](CCCNC(=N)N)C(=O)N[C@@H](Cc1cnc[nH]1)C(=O)N[C@@H](Cc1ccc(O)cc1)C(=O)N[C@@H](CC(C)C)C(=O)N[C@@H](CC(N)=O)C(=O)N[C@@H](CC(C)C)C(=O)N[C@H](C(=O)N[C@H](C(=O)N[C@@H](CCCNC(=N)N)C(=O)N[C@@H](CCC(N)=O)C(=O)N[C@@H](CCCNC(=N)N)C(=O)N[C@@H](Cc1ccc(O)cc1)C(=O)O)[C@@H](C)O)C(C)C` (some centres undefined) gave an EC50 ([1]; hek293) of 0.24 nM, an IC50 ([2]; hek293) of 32 nM and an EC50 ([3]; hek293) of 0.12 nM. For the same compound, the IC50 ([4]; cho-k1) was 27.5 nM and the EC50 ([5]; hek293) was 30 nM.

With `CC[C@H](C)[C@H](NC(=O)C(Cc1ccccc1)NC(=O)[C@H](CC(C)C)NC(=O)[C@H](CCCNC(=N)N)NC(=O)[C@@H](NC(=O)[C@H](C)NC(=O)[C@H](CCC(=O)O)NC(=O)[C@H](CCC(=O)O)NC(=O)[C@H](CCC(=O)O)NC(=O)[C@H](CCSC)NC(=O)[C@H](CCC(N)=O)NC(=O)[C@H](CCCCN)NC(=O)[C@H](CO)NC(=O)[C@H](CC(C)C)NC(=O)[C@H](CC(=O)O)NC(=O)[C@H](CO)NC(=O)[C@@H](NC(=O)[C@H](Cc1ccccc1)NC(=O)[C@@H](NC(=O)CNC(=O)[C@H](CCC(N)=O)NC(=O)[C@H](CO)NC(=O)[C@@H](N)Cc1cnc[nH]1)[C@@H](C)O)[C@@H](C)O)C(C)C)C(=O)N[C@@H](CCC(=O)O)C(=O)N[C@@H](Cc1c[nH]c2ccccc12)C(=O)N[C@@H](CC(C)C)C(=O)N[C@@H](CCCCN)C(=O)N[C@@H](CC(N)=O)C(=O)N[C@@H](CCCNC(=N)N)C(=O)N[C@@H](Cc1cnc[nH]1)C(=O)N[C@@H](Cc1ccc(O)cc1)C(=O)N[C@@H](CC(C)C)C(=O)N[C@@H](CC(N)=O)C(=O)N[C@@H](CC(C)C)C(=O)N[C@H](C(=O)N[C@H](C(=O)N[C@@H](CCCNC(=N)N)C(=O)N[C@@H](CCC(N)=O)C(=O)N[C@@H](CCCNC(=N)N)C(=O)N[C@@H](Cc1ccc(O)cc1)C(=O)O)[C@@H](C)O)C(C)C` (some centres undefined) (H-HSQGTFTSDLSKQMEEEAVRL[ξF]IEWLKNRHYLNLVTRQRY-OH) the EC50 [1] was 0.533 nM, the IC50 [2] was 61 nM and the IC50 [4] was 321 nM. It also gave an EC50 [5] greater than 3000 nM.

In the case of “H-HSQGTFTSDLSKQMEEEAVRLFIEWLKNRYYASLRRHYLNLVTRQRY-NH2”, the IC50 [4] is reported as greater than 1000 nM, the IC50 [6] is reported as 82 nM and the EC50 [5] is reported as greater than 3000 nM.

With “H-HSQGTFTSDLSKQMEEWAVRLFIEWLKNGGPSRYYASLRRHYLNLVTRQRY-NH2” the EC50 [1] was 2.3 nM, the IC50 [2] was 25 nM and the IC50 [4] was greater than 1000 nM. The EC50 [5] was greater than 3000 nM.

For “H-H[dS]QGTFTSDLSKYLEEEAVREFIAWLKNGGPSRHYLNLVTRQRY-NH2”, the EC50 [1] was 0.33 nM, the Activity [7] was “Non-Toxic” and the Activity [8] was “Dose-dependent effect”. For the same compound, the microsomal CLint at 30 µM [9] was 32.5 µL/min/mg, the Activity [10] was “Active” and the IC50 [2] was 10 nM. For the same compound, the Activity [11] was “inactive”, the half-life at 30 µM [12] was 2.27 h and the Activity [13] was “inactive”. For the same compound, the Activity [14] was 71.4%, the Activity [15] was 5% and the EC50 [3] was 0.48 nM. For the same compound, the Activity [16] was “Active”, the Activity [17] was “Non-Toxic” and the IC50 [4] was 113 nM. The Activity [18] was “Active”, the Activity [19] was “Active” and the IC50 [6] was 27 nM. For the same compound, the Activity [20] was “Active”, the Activity [21] was “Active” and the EC50 [5] was greater than 3000 nM. For the same compound, the Activity [22] was “Active” and the Activity [23] was “inactive”.
